The text below walks through data of the array DNA melting data of Ke et al. (doi:10.1101/2024.01.08.574731).

Data set [1] is described as follows: folding enthalpy; higher = less favourable; fluorescence melt of hairpins on a sequencing array, two-state fit. Conditions: sodium 0.088 M. The method in brief: (§1)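 To match UV melts, fitted temperatures were raised by 9.35 °C. These fits were bootstrapped two-state models that gave melting temperature and folding enthalpy, combined by inverse variance over four replicates. The input was normalised Cy3 fluorescence of library hairpins with annealed Cy3 and quencher oligos on a sequenced MiSeq flow cell, imaged in 50 mM Na-HEPES pH 8.0, 25 mM NaCl in 2.5 °C steps up to 60 °C.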

Data set [2] in a line: melting temperature; fluorescence melt of hairpins on a sequencing array, two-state fit, raised by 9.35 °C to match UV melts. Conditions: sodium 0.088 M. The method in brief: as §1

Regarding GATCAGCCTTCTGATC ((((((....)))))), the folding enthalpy in data set [1] was -37.9 kcal/mol. In addition, the Tm in data set [2] was found to be 48.5 °C.

With GATCAGCGAAAGCTTATC (((.(((....))).))), the folding enthalpy in data set [1] is -20.2 kcal/mol. For the same sequence, the Tm in data set [2] was 38.9 °C.

As to GATCAGCGACTGATC ((((((...)))))), the folding enthalpy in data set [1] is -33.1 kcal/mol. In data set [2], the Tm came out at 46.8 °C.

Regarding GATCAGCGCACTGATC ((((((....)))))), the folding enthalpy in data set [1] is -40.4 kcal/mol. Moreover, the Tm in data set [2] came out at 52.5 °C.

For the sequence GATCAGCGTCTGATC ((((((...)))))), the folding enthalpy in data set [1] is -38.8 kcal/mol. Further, the Tm in data set [2] is 49.9 °C.

As to GATCAGCGTGCTGATC ((((((....)))))), the folding enthalpy in data set [1] is -37.1 kcal/mol. The Tm in data set [2] amounted to 67.2 °C.

As for GATCAGCTACCTGATC ((((((....)))))), the folding enthalpy in data set [1] is -40 kcal/mol. Further, in data set [2], the Tm was 48.9 °C.

For GATCAGCTCCTGATC ((((((...)))))), the folding enthalpy in data set [1] was -43.2 kcal/mol. For the same sequence, in data set [2], the Tm worked out at 50 °C.

With GATCAGCTGCTGATC ((((((...)))))), the folding enthalpy in data set [1] was -47.7 kcal/mol. Moreover, in data set [2], the Tm was 50.7 °C.

Turning to GATCAGCTGGCTGATC ((((((....)))))), in data set [1], the folding enthalpy was -34.1 kcal/mol. Besides, the Tm in data set [2] was 64.4 °C.

As to GATCAGCTGTCTGATC ((((((....)))))), the folding enthalpy in data set [1] is -38.9 kcal/mol. In data set [2], the Tm stood at 50.3 °C.

GATCAGCTTCCTGATC ((((((....)))))): the folding enthalpy in data set [1] was -44.1 kcal/mol. Also, the Tm in data set [2] turned out to be 49.6 °C.

With GATCAGGAACTGATC ((((((...)))))), in data set [1], the folding enthalpy was -39.4 kcal/mol. Also, in data set [2], the Tm stood at 60.6 °C.

For GATCAGGATCTGATC ((((((...)))))), the folding enthalpy in data set [1] is -32.1 kcal/mol. Also, the Tm in data set [2] turned out to be 48 °C.

GATCAGGCAGCTGATC ((((((....)))))): in data set [1], the folding enthalpy was -34.2 kcal/mol. Also, the Tm in data set [2] stood at 52.4 °C.

With GATCAGGCTCCTGATC ((((((....)))))), in data set [1], the folding enthalpy was -42.8 kcal/mol. In addition, in data set [2], the Tm stood at 52.5 °C.

Regarding GATCAGGCTGCTGATC ((((((....)))))), the folding enthalpy in data set [1] was -46.2 kcal/mol. The Tm in data set [2] stood at 50.4 °C.

Regarding GATCAGGCTTCTGATC ((((((....)))))), the folding enthalpy in data set [1] is -37.1 kcal/mol. Besides, the Tm in data set [2] was found to be 50.3 °C.

Take GATCAGGGACCTGATC ((((((....)))))): the folding enthalpy in data set [1] is -50.5 kcal/mol. The Tm in data set [2] stood at 54.3 °C.

With GATCAGGGTACTGATC ((((((....)))))), the folding enthalpy in data set [1] was -41 kcal/mol. Further, in data set [2], the Tm was 55.5 °C.

For the sequence GATCAGGGTTCTGATC ((((((....)))))), the folding enthalpy in data set [1] was -42.1 kcal/mol. Also, the Tm in data set [2] was determined as 50.8 °C.

GATCAGGTCTCTGATC ((((((....)))))): the folding enthalpy in data set [1] was -50.3 kcal/mol. Moreover, in data set [2], the Tm came to 53.4 °C.

As to GATCAGGTGCCTGATC ((((((....)))))), the folding enthalpy in data set [1] is -37 kcal/mol. The Tm in data set [2] stood at 51.6 °C.

For the sequence GATCAGGTGTCTGATC ((((((....)))))), the folding enthalpy in data set [1] is -40.2 kcal/mol. Besides, in data set [2], the Tm came out at 50.9 °C.

As to GATCAGTAACCTGATC ((((((....)))))), the folding enthalpy in data set [1] is -27.6 kcal/mol. Besides, in data set [2], the Tm came to 47.4 °C.

In the case of GATCAGTAATCTGATC ((((((....)))))), the folding enthalpy in data set [1] was -36 kcal/mol. The Tm in data set [2] was 48.6 °C.

GATCAGTAGACTGATC ((((((....)))))): in data set [1], the folding enthalpy is -40.7 kcal/mol. Further, in data set [2], the Tm is 51.5 °C.

On to GATCAGTCACTGATC ((((((...)))))), for which the folding enthalpy in data set [1] is -39.9 kcal/mol. Moreover, the Tm in data set [2] was found to be 50.1 °C.

For GATCAGTCTTCTGATC ((((((....)))))), in data set [1], the folding enthalpy is -37.8 kcal/mol. Also, the Tm in data set [2] was 51.2 °C.

Turning to GATCAGTGAACTGATC ((((((....)))))), the folding enthalpy in data set [1] is -36.2 kcal/mol. The Tm in data set [2] was 52.6 °C.

For GATCAGTGATCTGATC ((((((....)))))), the folding enthalpy in data set [1] was -36.1 kcal/mol. Also, the Tm in data set [2] is 50.2 °C.

For GATCAGTGCCCTGATC ((((((....)))))), in data set [1], the folding enthalpy was -29.9 kcal/mol. The Tm in data set [2] was 49.9 °C.

Consider GATCAGTTACCTGATC ((((((....)))))), for which, in data set [1], the folding enthalpy is -37 kcal/mol. Moreover, the Tm in data set [2] amounted to 50.9 °C.

Consider GATCAGTTCACTGATC ((((((....)))))), for which the folding enthalpy in data set [1] was -44.8 kcal/mol. In data set [2], the Tm was found to be 58.1 °C.

In the case of GATCAGTTCCTGATC ((((((...)))))), the folding enthalpy in data set [1] is -42.9 kcal/mol. In addition, the Tm in data set [2] was determined as 50.9 °C.

For the sequence GATCAGTTGCCTGATC ((((((....)))))), in data set [1], the folding enthalpy is -41.1 kcal/mol. Also, the Tm in data set [2] was determined as 51.4 °C.

Regarding GATCAGTTGGCTGATC ((((((....)))))), the folding enthalpy in data set [1] was -43 kcal/mol. Also, in data set [2], the Tm came to 54.3 °C.

For the sequence GATCAGTTGTCTGATC ((((((....)))))), in data set [1], the folding enthalpy was -39.2 kcal/mol. The Tm in data set [2] stood at 50.5 °C.
